Measurements from different studies.
Each line is one published result; the experiments were not run side by side.
SLC6A2: Sodium-dependent noradrenaline transporter (SLC6A2, Homo sapiens, UniProt P23975)
FPR1: fMet-Leu-Phe receptor (FPR1, Homo sapiens, UniProt P21462)
DNA dC->dU-editing enzyme APOBEC-3B: DNA dC->dU-editing enzyme APOBEC-3B (Homo sapiens, UniProt Q9UH17)

Clc1ccc(C(c2ccc(Cl)cc2)c2nnnn2CCCCN2CCC(c3ccccc3)CC2)cc1  inhibition (SLC6A2; transporter uptake, inhibitor; HEK293; 1 µM): 34%
Cc1oc2cc(OC(=O)c3ccco3)ccc2c(=O)c1-c1ccccc1  inhibition (FPR1; calcium signal, antagonist; 50 µM): 100%
O=C(O)C1OC(Oc2cc(O)c3c(=O)cc(-c4ccc(O)cc4)oc3c2)C(O)C(O)C1O (stereo not shown)  inhibition (DNA dC->dU-editing enzyme APOBEC-3B; enzyme activity, inhibitor, fluorescence; 100 µM): 41.2%
Clc1ccc(CC2CCN(CCCCn3nnnc3C(c3ccccc3)c3ccccc3)CC2)cc1Cl  inhibition (SLC6A2; transporter uptake, inhibitor; HEK293; 1 µM): 63.9%
CC(=O)c1nn(CC(=O)N2C[C@H](F)C[C@H]2C(=O)Nc2cccc(Br)n2)c2ccc(-c3cnc(C)nc3)cc12  inhibition (Plasma kallikrein (KLKB1, Homo sapiens, UniProt P03952); enzyme activity, inhibitor; 10 µM): 20.8%
O=C(Oc1ccc2c(=O)c(-c3ccccc3Cl)c(C(F)(F)F)oc2c1)c1cccs1  inhibition (FPR1; calcium signal, antagonist; 50 µM): 100%
c1ccc(CCC2CCN(CCCn3nnnc3C(c3ccccc3)c3ccccc3)CC2)cc1  inhibition (SLC6A2; transporter uptake, inhibitor; HEK293; 1 µM): 74.4%
COC(=O)Nc1nc2ccc(C(=O)c3cccs3)cc2[nH]1  inhibition (DNA dC->dU-editing enzyme APOBEC-3B; enzyme activity, inhibitor, fluorescence; 100 µM): 25.9%
CCN1CCN(Cc2ccc(NC(=O)c3ccc(C)c(Oc4ccnc5[nH]ccc45)c3)cc2C(F)(F)F)CC1  inhibition (Serine/threonine-protein kinase WNK4 (WNK4, Homo sapiens, UniProt Q96J92); target engagement in cells, inhibitor, chemoproteomics; Huh-7; 1 µM): -11.5%
Clc1ccc(C(c2ccc(Cl)cc2)c2nnnn2CCCCN2CCN(CCCc3ccccc3)CC2)cc1  inhibition (SLC6A2; transporter uptake, inhibitor; HEK293; 1 µM): 21.3%
CCOC(=O)Oc1ccc2c(=O)c(-c3ccccc3OC)c(C(F)(F)F)oc2c1  inhibition (FPR1; calcium signal, antagonist; 50 µM): 80%
Cc1c(COc2c(F)cc(F)cc2F)c2c(n1C)C(=O)C(NCCCN(C)C)=CC2=O  inhibition (Ribosyldihydronicotinamide dehydrogenase [quinone] (NQO2, Homo sapiens, UniProt P16083); cell-free assay, inhibitor; 1 µM): 73%
CCN(CC)c1ccc(C2=NNC(=O)CC2C)cc1[N+](=O)[O-] (stereo not shown)  inhibition (3',5'-cyclic-AMP phosphodiesterase 4B (PDE4B, Homo sapiens, UniProt Q07343); enzyme activity, inhibitor; 0.1 µM): 21%
Clc1ccc(C(c2ccccc2)c2nnnn2CCCCN2CCC(Cc3ccc(Cl)c(Cl)c3)CC2)cc1 (stereo not shown)  inhibition (SLC6A2; transporter uptake, inhibitor; HEK293; 1 µM): 58.9%
CCCCCCc1cc2c(=O)c(-c3nc4ccccc4n3C)c(C)oc2cc1OC(C)=O  inhibition (FPR1; calcium signal, antagonist; 50 µM): 100%
CNC(=O)c1cc(Oc2ccc(NC(=O)Nc3ccc(Cl)c(C(F)(F)F)c3)cc2)ccn1  inhibition (Serine/threonine-protein kinase Chk2 (CHEK2, Homo sapiens, UniProt O96017, R145W); enzyme activity, inhibitor; 10 µM): 0%
O=C(c1ccc(F)cc1)N(Cc1ccccc1)C1CCCCC1  inhibition (Cysteinyl leukotriene receptor 1 (CYSLTR1, Homo sapiens, UniProt Q9Y271); ligand displacement; 10 µM): -7%
Clc1ccc(C(c2ccccc2)c2nnnn2CCCCN2CCN(CCCc3ccccc3)CC2)cc1 (stereo not shown)  inhibition (SLC6A2; transporter uptake, inhibitor; HEK293; 1 µM): 63.6%
Nc1ncnc2c1ncn2C1OC(COP(=O)(O)OP(=O)(O)O)C(O)C1O (stereo not shown)  inhibition (DNA dC->dU-editing enzyme APOBEC-3B; enzyme activity, inhibitor, fluorescence; 100 µM): 41.8%
Clc1ccc(C(c2ccccc2)c2nnnn2CCCCN2CCN(CCc3ccccc3)CC2)cc1 (stereo not shown)  inhibition (SLC6A2; transporter uptake, inhibitor; HEK293; 1 µM): 47.6%
COc1ccccc1-c1c(C(F)(F)F)oc2cc(OC(=O)C3CC3)ccc2c1=O  inhibition (FPR1; calcium signal, antagonist; 50 µM): 100%
Cc1ccc(Nc2nccc(N(C)c3ccc4c(C)n(C)nc4c3)n2)cc1S(N)(=O)=O  inhibition (Serine/threonine-protein kinase Chk2 (CHEK2, Homo sapiens, UniProt O96017, I157T); enzyme activity, inhibitor; 0.3 µM): -1%
Fc1ccc(C(c2ccc(F)cc2)c2nnnn2CCCCN2CCC(CCCc3ccccc3)CC2)cc1  inhibition (SLC6A2; transporter uptake, inhibitor; HEK293; 1 µM): 48%
CC/C(=N\NC(=O)NCc1cccc(O)c1)c1ccc(O)c(C)c1O  inhibition (Fibroblast growth factor receptor 4 (FGFR4, Homo sapiens, UniProt P22455, V550E); enzyme activity, inhibitor; 0.1 µM): 1.5%
CCc1cc2c(=O)c(-c3nc4ccccc4n3C)c(C)oc2cc1OC(C)=O  inhibition (FPR1; calcium signal, antagonist; 50 µM): 100%
Cc1nnc2sc(C(=O)NCc3ccc(S(=O)(=O)C(F)(F)F)cc3)c(N)c2c1C  inhibition (Glutamate receptor ionotropic, NMDA 1 (Grin1, Rattus norvegicus, UniProt P35439); ligand displacement, radioligand; 10 µM): 14%
O=C(Oc1ccc2c(=O)c(-c3ccccc3)c(C(F)(F)F)oc2c1)c1cccs1  inhibition (FPR1; calcium signal, antagonist; 50 µM): 90%
CC(=O)N[C@H]1CSSC[C@@H](C(=O)N[C@@H](Cc2c[nH]c3ccccc23)C(N)=O)NC(=O)[C@H](Cc2ccccc2)NC(=O)[C@H](CCCNC(=N)N)NC1=O  inhibition (Melanocortin receptor 4 (MC4R, Homo sapiens, UniProt P32245); ligand displacement, radioligand; 10 µM, 40 min): 0%
